From ChEMBL document CHEMBL1145194, “A bivalent ligand (KDAN-18) containing delta-antagonist and kappa-agonist pharmacophores bridges delta2 and kappa1 opioid receptor phenotypes” (J Med Chem, 2005)

Experiments:
Mus musculus [1] = assay: Ratio of effective dose of compound producing agonistic activity in presence and absence of benzylidenenaltrexone (25 pmol) upon intrathecal administration in mouse tail flick assay; assay type: functional
Summary of the method: (§1)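 Intrathecal tail-flick in CD1 mice. BNTX was given i.t. at 25 pmol with a 10 min peak time. Ratio is agonist ED50 with antagonist divided by agonist ED50 alone, taken as significant when its 95% confidence interval is >1.0. For combination dosing, the monovalent pair was coadministered i.t. equimolar.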

[2] = target: T1, Opioid receptors; delta & kappa (Homo sapiens, UniProt P41145+P41143); assay: Inhibition of [3H]deltorphin II binding to delta and kappa opioid receptors coexpressed in HEK 293 cells; assay type: cell-based; settings: hek293
[3] = target: T1, Opioid receptors; delta & kappa; assay: Inhibition of [3H]U-69593 binding to delta and kappa opioid receptors coexpressed in HEK 293 cells; assay type: cell-based; settings: hek293
Summary of the method: (§2)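 Radioligand binding on intact HEK cells with [3H]U69593, using either δ and κ coexpressed in one line or a mixture of HEK cells singly expressing δ or κ. Run alone, with 10 nM NTB, or with 100 nM BNTX.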

[4] = target: T1, Opioid receptors; delta & kappa; assay: Inhibition of [3H]-U-69,593 binding to delta and kappa opioid receptors co-expressed in HEK 293 cells with 100 nM benzylidenenaltrexone; assay type: cell-based; settings: hek293; summary of the method: as §2
[5] = target: T1, Opioid receptors; delta & kappa; assay: Inhibition of [3H]U-69593 binding to delta and kappa opioid receptors expressed in HEK 293 cells with 10 nM naltriben; assay type: cell-based; settings: hek293; summary of the method: as §2
Mus musculus [6] = assay: Ratio of effective dose of compound producing agonistic activity in presence and absence of norbinaltorphimine (2.5 nmol) upon intrathecal administration in mouse tail flick assay
Mus musculus [7] = assay: Effective dose required for agonistic activity upon intrathecal administration in mouse (n=10) tail flick assay; assay type: functional
Summary of the method: (§3)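 CD1 mice dosed intrathecally, antinociception by tail-flick. A response counted as positive when latency exceeded control latency plus 3 SD of mean reaction time. ED50 given with 95% confidence limits. For combination dosing, the two monovalent ligands were coadministered i.t. in equimolar ratio.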

[8] = target: T1, Opioid receptors; delta & kappa; assay: Inhibition of [3H]U-69593 binding to delta and kappa opioid receptors expressed in HEK 293 cells; assay type: cell-based; settings: hek293; summary of the method: as §2
[9] = target: T1, Opioid receptors; delta & kappa; assay: Inhibition of [3H]deltorphin II binding to delta and kappa opioid receptors expressed in HEK 293 cells; assay type: cell-based; settings: hek293
Mus musculus [10] = assay: Ratio of effective dose of compound producing agonistic activity in presence and absence of naltriben (50 pmol) upon intrathecal administration in mouse tail flick assay; assay type: functional
Summary of the method: as §1, with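 “NTB” for “BNTX”, “50” for “25”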

[11] = target: T1, Opioid receptors; delta & kappa; assay: Inhibition of [3H]U-69593 binding to delta and kappa opioid receptors expressed in HEK 293 cells with 100 nM benzylidenenaltrexone; assay type: cell-based; settings: hek293; summary of the method: as §2
[12] = target: T1, Opioid receptors; delta & kappa; assay: Inhibition of [3H]-U-69,593 binding to delta and kappa opioid receptors co-expressed in HEK 293 cells with 10 nM naltriben; assay type: cell-based; settings: hek293; summary of the method: as §2
Mus musculus [13] = assay: Ratio of effective dose of compound producing agonistic activity in presence and absence of norbinaltorphimine (2.5 nmol) upon intrathecal administration in mouse tail flick assay in presence of DN-18
Mus musculus [14] = assay: Effective dose required for agonistic activity upon intrathecal administration in mouse (n=10) tail flick assay in presence of DN-18; assay type: functional; summary of the method: as §3
Mus musculus [15] = assay: Ratio of effective dose of compound producing agonistic activity in presence and absence of benzylidenenaltrexone (25 pmol) upon intrathecal administration in mouse tail flick assay in presence of DN-18; assay type: functional; summary of the method: as §1
Mus musculus [16] = assay: Ratio of effective dose of compound producing agonistic activity in presence and absence of naltriben (50 pmol) upon intrathecal administration in mouse tail flick assay in presence of DN-18; assay type: functional
Summary of the method: as §1, with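 “NTB” for “BNTX”, “50” for “25”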

Mus musculus [17] = assay: Ratio of effective dose of compound producing agonistic activity in presence and absence of KDN21 upon intrathecal administration in mouse tail flick assay; assay type: functional
Mus musculus [18] = assay: Ratio of effective dose of compound producing agonistic activity in presence and absence of CTOP (5.9 pmol) upon intrathecal administration in mouse tail flick assay; assay type: functional

Row | Structure (SMILES) | ED50 Ratio (Mus musculus [1]) | Ki [2] [nM] | Ki [3] [nM] | Ki [4] [nM] | Ki [5] [nM] | ED50 Ratio (Mus musculus [6]) | ED50 (Mus musculus [7]) [nmol/mouse] | Ki [8] [nM] | Ki [9] [nM] | ED50 Ratio (Mus musculus [10]) | Ki [11] [nM] | Ki [12] [nM] | ED50 Ratio (Mus musculus [13]) | ED50 (Mus musculus [14]) [nmol/mouse] | ED50 Ratio (Mus musculus [15]) | ED50 Ratio (Mus musculus [16]) | ED50 Ratio (Mus musculus [17]) | ED50 Ratio (Mus musculus [18])
1 | CN(C(=O)Cc1ccc(Cl)c(Cl)c1)[C@H](CN1CCCC1)c1cccc(NC(=O)CNC(=O)CCC(=O)NCC(=O)Nc2cccc3c4c([nH]c23)[C@@H]2Oc3c(O)ccc5c3[C@@]23CCN(CC2CC2)[C@H](C5)[C@]3(O)C4)c1 | 2.1 | 1.23 | 1.66 | 3.79 | 2.02 | 33 | 0.44 | 1.9 | 0.43 | 1.1 | 2.75 | 4.06 | – | – | – | – | – | –
2 | CN(C(=O)Cc1ccc(Cl)c(Cl)c1)[C@H](CN1CCCC1)c1cccc(NC(=O)CNC(=O)CNC(=O)CCCCC(=O)NCC(=O)NCC(=O)Nc2cccc3c4c([nH]c23)[C@@H]2Oc3c(O)ccc5c3[C@@]23CCN(CC2CC2)[C@H](C5)[C@]3(O)C4)c1 | 3.4 | – | – | – | – | 3.4 | 0.5 | – | – | 2 | – | – | – | – | – | – | – | –
3 | CNC(=O)CNC(=O)CNC(=O)CCC(=O)NCC(=O)NCC(=O)Nc1cccc2c3c([nH]c12)[C@@H]1Oc2c(O)ccc4c2[C@@]12CCN(CC1CC1)[C@H](C4)[C@]2(O)C3 | – | 0.91 | > 1000 | – | – | – | – | > 1000 | 1.07 | – | – | – | – | – | – | – | – | –
4 | CNC(=O)CNC(=O)CNC(=O)CCC(=O)NCC(=O)NCC(=O)Nc1cccc([C@@H](CN2CCCC2)N(C)C(=O)Cc2ccc(Cl)c(Cl)c2)c1 | 1.3 | > 1000 | 36.2 | – | – | 10.8 | 0.11 | 23.9 | > 1000 | 1.5 | – | – | 44.8 | 0.14 | ~1 | ~1 | – | –
5 | CNC(=O)CNC(=O)CCC(=O)NCC(=O)Nc1cccc2c3c([nH]c12)[C@@H]1Oc2c(O)ccc4c2[C@@]12CCN(CC1CC1)[C@H](C4)[C@]2(O)C3 | – | 0.46 | > 1000 | – | – | – | – | > 1000 | 0.15 | – | – | – | – | – | – | – | – | –
6 | CNC(=O)CNC(=O)CCC(=O)NCC(=O)Nc1cccc([C@@H](CN2CCCC2)N(C)C(=O)Cc2ccc(Cl)c(Cl)c2)c1 | 1 | 281.2 | 41.6 | – | – | 11 | 1.4 | 6.75 | > 1000 | 1 | – | – | – | – | – | – | – | –
7 | CN(C(=O)Cc1ccc(Cl)c(Cl)c1)[C@H](CN1CCCC1)c1cccc(NC(=O)CNC(=O)CNC(=O)CCC(=O)NCC(=O)NCC(=O)Nc2cccc3c4c([nH]c23)[C@@H]2Oc3c(O)ccc5c3[C@@]23CCN(CC2CC2)[C@H](C5)[C@]3(O)C4)c1 | 3 | 0.008 | 0.06 | 0.19 | 1.94 | 39.3 | 0.19 | 2.51 | 0.52 | 25.9 | 1.14 | 2.34 | – | – | – | – | 0.65 | 0.8
